PMC10150721 (Journal of Medicinal Chemistry, 2023)

Tests used:
class-IIa HDAC = type: cell-based; conditions: HT-29 cells
How it was run: (§1)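 HT-29 cells were grown in DMEM with 10% FBS at 37 °C and 5% CO2, then trypsinised and washed into RPMI without phenol red containing 0.1% FBS. They were seeded at 200 000 cells/well overnight. Substrate was 100 μM Boc-Lys-TFA for class-IIa or 200 μM Boc-Lys-Ac for class-I/IIb, incubated 3 h at 37 °C. Trypsin developer with tween 80 then lysed the cells over 1 h; fluorescence read at ex 360/em 460 nm.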

class-I/IIb HDAC = type: cell-based; conditions: HT-29 cells
How it was run: as §1

[1] = screened at 1.0 and 10.0 µM side-by-side with SAHA and NT160

IC50 (class-IIa HDAC; read-out: IC50, class-IIa HDAC): > 10 µM
IC50 (class-I/IIb HDAC; read-out: IC50, class-I/IIb HDAC): > 10 µM
Structure (SMILES): O=C(O)c1ccc(-c2noc(C(F)(F)F)n2)cc1 [compound 1, 4-(5-(trifluoromethyl)-1,2,4-oxadiazol-3-yl)benzoic acid]
Inhibition of class-IIa HDAC activity (class-IIa HDAC; [1]): ~10%
Inhibition of class-I, class-IIb HDAC activities (class-I/IIb HDAC; [1]): ~10%
